Source: PubChem (several laboratories)
KCC2 mod: modulates chloride dependent transport by human KCC2 | Q9H2X9 | KCC2 cells, thallium flux FluoZin-2 fluorescence | B-score of Tl+ flux slope (higher = more flux/activation; lower = inhibition) at 10 µM | 190,000 tested, 2.2% active | AID 1456;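 active means thallium flux slope and its plate-corrected score both differing from the plate sample mean at a set confidence after two filtering rounds, in either direction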;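 further: slope of fluorescence scaled to starting intensity during 10 to 20 s after thallium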
Target sequence (Q9H2X9 whole entry, looked up): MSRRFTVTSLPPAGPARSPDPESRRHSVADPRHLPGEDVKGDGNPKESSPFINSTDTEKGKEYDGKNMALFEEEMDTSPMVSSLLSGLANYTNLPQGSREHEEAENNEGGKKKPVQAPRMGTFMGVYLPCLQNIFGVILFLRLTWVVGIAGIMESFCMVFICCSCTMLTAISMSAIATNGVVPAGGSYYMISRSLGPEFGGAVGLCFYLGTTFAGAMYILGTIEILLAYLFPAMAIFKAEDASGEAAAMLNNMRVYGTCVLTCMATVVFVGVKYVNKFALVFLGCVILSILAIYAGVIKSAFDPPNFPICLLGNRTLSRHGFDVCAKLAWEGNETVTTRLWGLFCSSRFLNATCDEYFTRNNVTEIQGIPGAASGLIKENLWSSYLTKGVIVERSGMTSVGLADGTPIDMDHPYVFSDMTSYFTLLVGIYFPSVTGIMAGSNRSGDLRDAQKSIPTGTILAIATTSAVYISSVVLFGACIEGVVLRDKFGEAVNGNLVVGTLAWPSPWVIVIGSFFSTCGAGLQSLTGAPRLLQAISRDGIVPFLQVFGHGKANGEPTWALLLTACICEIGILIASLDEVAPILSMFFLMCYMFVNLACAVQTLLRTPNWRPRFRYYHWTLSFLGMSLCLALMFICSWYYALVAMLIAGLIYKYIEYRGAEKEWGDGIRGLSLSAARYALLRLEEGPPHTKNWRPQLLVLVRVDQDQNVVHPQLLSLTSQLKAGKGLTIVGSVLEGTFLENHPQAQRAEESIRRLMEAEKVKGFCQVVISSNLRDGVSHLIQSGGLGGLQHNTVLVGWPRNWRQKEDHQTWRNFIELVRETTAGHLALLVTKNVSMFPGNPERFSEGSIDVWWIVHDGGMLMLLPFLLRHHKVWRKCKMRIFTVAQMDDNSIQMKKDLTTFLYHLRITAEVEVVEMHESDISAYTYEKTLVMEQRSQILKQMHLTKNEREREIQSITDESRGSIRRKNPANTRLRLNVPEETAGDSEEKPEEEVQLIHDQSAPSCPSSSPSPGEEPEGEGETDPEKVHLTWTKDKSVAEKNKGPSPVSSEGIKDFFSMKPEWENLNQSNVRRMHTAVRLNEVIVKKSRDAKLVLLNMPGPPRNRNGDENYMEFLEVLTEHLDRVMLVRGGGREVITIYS
KCNK9 block: human KCNK9 channel inhibition | HEK293 KCNK9, FluxOR thallium flux fluorescence; active compounds read low | B-score at 10 µM | 310,000 tested, 1.2% active;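 active means ratio B-score over 3 SD below the library mean, with starting fluorescence within 5 SD of its mean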;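 further: negative B-score means less thallium flux so channel inhibition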
hERG protect: compounds protecting human hERG from proarrhythmic drug block; Q12809; CHO-hERG, FluxOR thallium flux, dofetilide IC70 present; activation (rescue from dofetilide block), less the hit threshold, % at 10 µM; 310,000 tested, 0.51% active; AID 1511;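 active means activation above the mean of controls blocked by dofetilide plus 5 SD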;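 further: thallium influx through hERG after potassium depolarization seen as dye fluorescence rise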
KCNK3 inh: human KCNK3 channel inhibition, primary screen. CHO-KCNK3 thallium flux, FluxOR fluorescence; active compounds read low. B-score at 10 µM. 340,000 tested, 0.84% active. O14649;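 active means B-score under library mean minus 4 SD, starting fluorescence ratio at most library mean plus 5 SD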;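 further: more negative B-score means stronger inhibition of thallium flux through KCNK3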
KCNQ1 act: potentiates or activates the human KCNQ1 potassium channel; P51787; CHO-K1 KCNQ1, thallium flux FluxOR fluorescence; active compounds read high; B-score at 10 µM; 310,000 tested, 0.35% active; AID 2648;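 active means fluorescence ratio B-score, a plate-corrected score, at least three library SD, with initial intensity B-score within 5 SD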
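assay system = CHO-K1 cells stably expressing KCNQ1 | medium = assay buffer, equal DMSO in all wells | timing = 37 °C overnight plating, 90-min dark dye load, 20-min compound pretreatment | measured by = kinetic FluxOR thallium fluorescence, 10-s 1-Hz baseline, 110-s post-stimulus read | measure = fluorescence change relative to baseline, converted to B score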
KCNQ1 block: blocks the human KCNQ1 potassium channel; P51787; CHO-K1 KCNQ1, FluxOR thallium flux fluorescence; active compounds read high; B-score at 10 µM; 310,000 tested, 1.3% active; AID 2642;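 active means compounds whose thallium flux B-score, printed positive for inhibition, exceeds three library SD while starting fluorescence stays within three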;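 further: channel opened by potassium depolarization with thallium stimulus after 20 min compound exposure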
Numbers without * were called inactive. Shown are actives, neighbours in structure and some others; about 4.1% of the full set was active somewhere.

How did Cn1c(SCC(=O)NC2CCCCC2)nnc1-c1cc2cc(Cl)ccc2o1 do in these assays?
KCC2 mod: 0.205; KCNK9 block: inactive; hERG protect: -15.1; KCNK3 inh: inactive; KCNQ1 act: inactive; KCNQ1 block: inactive

Results for COc1ccc(/C=N\NC(=O)c2ccccc2F)cc1COc1ccc(F)cc1 ?
KCNK9 block: inactive; hERG protect: -1.1; KCNK3 inh: inactive; KCNQ1 act: inactive; KCNQ1 block: inactive

What do the screens show for `S=C(NCc1ccco1)N1CCN(C/C=C/c2ccccc2)CC1`?
KCC2 mod: -2.56; KCNK9 block: inactive; hERG protect: -4.3; KCNK3 inh: inactive; KCNQ1 act: inactive; KCNQ1 block: inactive

How did COc1ccc(NC(=O)COc2ccc(N(C)S(=O)(=O)c3ccc(Cl)cc3)cc2)cc1OC do in these assays?
KCNK9 block: inactive; hERG protect: -22.8; KCNK3 inh: inactive; KCNQ1 act: inactive; KCNQ1 block: 10*

How did Cc1cccc(Sc2nc(-c3ccccc3)ccc2C#N)c1 do in these assays?
KCNK9 block: -6.59*; hERG protect: -15.3; KCNK3 inh: inactive; KCNQ1 act: inactive; KCNQ1 block: inactive

Results for CCCCC(=O)Nc1cc(C)c(NC(=O)c2ccco2)cn1 ?
KCNK9 block: inactive; hERG protect: 5.5*; KCNK3 inh: inactive; KCNQ1 act: inactive; KCNQ1 block: inactive

What do the screens show for `COc1ccc(CNS(=O)(=O)c2ccc(F)c(C(=O)Nc3ccccc3OC)c2)cc1`?
KCC2 mod: -0.673; KCNK9 block: inactive; hERG protect: -3.2; KCNK3 inh: inactive; KCNQ1 act: inactive; KCNQ1 block: inactive

What do the screens show for `CC(NC(=O)NC1CCCCC1)c1ccccc1` (centres undefined)?
KCC2 mod: 0.984; KCNK9 block: inactive; hERG protect: 7.3*; KCNK3 inh: inactive; KCNQ1 act: inactive; KCNQ1 block: inactive

What do the screens show for `COC(=O)c1ccc(C(c2c(N)n(CC(C)C)c(=O)[nH]c2=O)N2CCN(c3ccccc3)CC2)cc1` (centres undefined)?
KCC2 mod: 0.146; KCNK9 block: inactive; hERG protect: -10.1; KCNK3 inh: inactive; KCNQ1 act: inactive; KCNQ1 block: inactive

How did CCn1c(SCc2ccc(F)cc2)nc2ccccc2c1=O do in these assays?
KCNK9 block: inactive; hERG protect: -5.1; KCNK3 inh: inactive; KCNQ1 act: inactive; KCNQ1 block: inactive

What do the screens show for `O=C(Nc1nc(-c2ccccc2)cs1)c1ccco1`?
KCC2 mod: -2.16; KCNK9 block: inactive; hERG protect: -11.8; KCNK3 inh: inactive; KCNQ1 act: inactive; KCNQ1 block: inactive

What do the screens show for `O=C(CN1CCN(S(=O)(=O)N2CCCCC2)CC1)Nc1ccc(Br)cc1`?
KCNK9 block: inactive; hERG protect: -10.9; KCNK3 inh: inactive; KCNQ1 act: inactive; KCNQ1 block: inactive

What do the screens show for `Cc1ccc(NC(=O)N(Cc2cccnc2)Cc2ccco2)cc1C`?
KCC2 mod: 0.654; KCNK9 block: inactive; hERG protect: -16.2; KCNK3 inh: inactive; KCNQ1 act: inactive; KCNQ1 block: inactive

What do the screens show for `O=C(COc1ccc(Br)cc1CNC1CCCCC1)NCCc1ccccc1`?
KCC2 mod: -1.58; KCNK9 block: inactive; hERG protect: -14.5; KCNK3 inh: inactive; KCNQ1 act: inactive; KCNQ1 block: 8*

How did CCOC(=O)C1CCCN(Cc2ccc(O)c(OC)c2)C1 (centres undefined) do in these assays?
KCC2 mod: 0.0055; KCNK9 block: inactive; hERG protect: -10.4; KCNK3 inh: inactive; KCNQ1 act: inactive; KCNQ1 block: inactive

What do the screens show for `O=C(Nc1cccc([N+](=O)[O-])c1)NC1CCCCCCC1`?
KCNK9 block: inactive; hERG protect: -18.1; KCNK3 inh: inactive; KCNQ1 act: inactive; KCNQ1 block: 7*

Results for CN1/C(=C\C(=O)CN2C(=O)NC3(CCCCCC3)C2=O)C(C)(C)c2ccccc21 ?
KCC2 mod: -3.63*; KCNK9 block: inactive; hERG protect: -22.0; KCNK3 inh: inactive; KCNQ1 act: inactive; KCNQ1 block: inactive

How did COC(=O)c1sccc1NC(=O)Nc1ccc(C)c(C)c1 do in these assays?
KCNK9 block: inactive; hERG protect: -11.0; KCNK3 inh: inactive; KCNQ1 act: inactive; KCNQ1 block: inactive

What do the screens show for `C/C(=N\NC(=O)c1cc(Cl)ccc1O)c1ccc(Br)s1`?
KCC2 mod: 15.2*; KCNK9 block: inactive; hERG protect: -0.7; KCNK3 inh: inactive; KCNQ1 act: inactive; KCNQ1 block: inactive

What do the screens show for `Cc1cc(C)nc(Sc2ccc(/C=C(\C#N)C(=O)Nc3ccccc3)o2)n1`?
KCC2 mod: -0.716; KCNK9 block: inactive; hERG protect: 1.9; KCNK3 inh: inactive; KCNQ1 act: inactive; KCNQ1 block: inactive

Results for O=C(c1ccc(Cl)s1)N1CCOCC1 ?
KCC2 mod: 0.76; KCNK9 block: inactive; hERG protect: -7.1; KCNK3 inh: inactive; KCNQ1 act: inactive; KCNQ1 block: inactive

Results for COc1ccc(OC)c(Nc2nc(-c3sc(NC(=O)c4ccccc4)nc3C)cs2)c1 ?
KCC2 mod: -1.11; KCNK9 block: -8.16*; hERG protect: -21.0; KCNQ1 act: inactive; KCNQ1 block: inactive

Results for CCN(CC)CC(=O)Nc1ccc2c(c1)Nc1ccccc1CC2 ?
KCNK9 block: inactive; hERG protect: -2.4; KCNK3 inh: inactive; KCNQ1 act: 8*; KCNQ1 block: inactive

How did CC(CCc1ccc(O)cc1)NCCC(c1ccccc1)c1ccccc1 (centres undefined) do in these assays?
KCNK9 block: inactive; hERG protect: -21.8; KCNK3 inh: inactive; KCNQ1 act: inactive; KCNQ1 block: inactive

What do the screens show for `Cc1cccn2c(/C=N/OCc3cccc(F)c3)c(-c3ccc(Cl)cc3)nc12`?
KCC2 mod: 0.337; KCNK9 block: inactive; hERG protect: -19.9; KCNK3 inh: inactive; KCNQ1 act: inactive; KCNQ1 block: inactive

Results for O=[N+]([O-])c1ccc(-c2cn(-c3ccc(Cl)cc3)c(=S)[nH]2)cc1 ?
KCC2 mod: 3.66*; KCNK9 block: inactive; hERG protect: -1.9; KCNK3 inh: inactive; KCNQ1 act: inactive; KCNQ1 block: inactive

What do the screens show for `CCn1c(=S)[nH]c2c(c1=O)C(C)(C)Cc1ccccc1-2`?
KCC2 mod: 151*; KCNK9 block: inactive; hERG protect: 45.4*; KCNK3 inh: inactive; KCNQ1 act: 17*; KCNQ1 block: inactive

How did COCCN(C(=O)c1ccc(-c2ccc([N+](=O)[O-])cc2)o1)c1c(N)n(CC(C)C)c(=O)[nH]c1=O do in these assays?
KCNK3 inh: inactive

Results for N#CC1=C(N)Oc2ccc3ccccc3c2C1c1cccnc1 (centres undefined) ?
KCC2 mod: -1.24; KCNK9 block: inactive; hERG protect: 4.9*; KCNK3 inh: inactive; KCNQ1 act: inactive; KCNQ1 block: inactive

Results for Cc1ccc(NC(=S)NNC(=O)c2ccccc2O)c(C)c1 ?
KCC2 mod: 2.55; KCNK9 block: inactive; hERG protect: -8.3; KCNK3 inh: inactive; KCNQ1 act: inactive; KCNQ1 block: 10*

What do the screens show for `CCOc1ccc(-c2csc(/C(C#N)=C\c3ccc(O)c([N+](=O)[O-])c3)n2)cc1`?
KCC2 mod: -1.08; KCNK9 block: inactive; hERG protect: -15.6; KCNK3 inh: inactive; KCNQ1 act: inactive; KCNQ1 block: 6*
